# Assay outcomes (PubChem)
# Compounds with a hit are over-represented: about 0.72% of the library has one in this group of screens.
# mIAP inh = inhibitors of mouse IAP, primary screen, biochemical, luminescence, uHTS; purified mouse IAP, CDP-Star luminescence, 30 min; inhibition, % at 10 µM; 0.2% of 330,000 active; AID 2806, 2010;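 active = inhibition of at least 40% at 10 µM in the primary screen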
# hIAP inh = human IAP inhibitors, primary screen, biochemical, luminescence, uHTS; Intestinal-type alkaline phosphatase (Homo sapiens), P09923; purified IAP, CDP-Star luminescence, 30 min; inhibition, % at 10 µM; 0.12% of 330,000 active; AID 2544, 2010;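 active = inhibition reaching a set limit with compound at 10 µM in the primary screen, cut at about 35% in these data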
# Target sequence (P09923 whole entry, looked up): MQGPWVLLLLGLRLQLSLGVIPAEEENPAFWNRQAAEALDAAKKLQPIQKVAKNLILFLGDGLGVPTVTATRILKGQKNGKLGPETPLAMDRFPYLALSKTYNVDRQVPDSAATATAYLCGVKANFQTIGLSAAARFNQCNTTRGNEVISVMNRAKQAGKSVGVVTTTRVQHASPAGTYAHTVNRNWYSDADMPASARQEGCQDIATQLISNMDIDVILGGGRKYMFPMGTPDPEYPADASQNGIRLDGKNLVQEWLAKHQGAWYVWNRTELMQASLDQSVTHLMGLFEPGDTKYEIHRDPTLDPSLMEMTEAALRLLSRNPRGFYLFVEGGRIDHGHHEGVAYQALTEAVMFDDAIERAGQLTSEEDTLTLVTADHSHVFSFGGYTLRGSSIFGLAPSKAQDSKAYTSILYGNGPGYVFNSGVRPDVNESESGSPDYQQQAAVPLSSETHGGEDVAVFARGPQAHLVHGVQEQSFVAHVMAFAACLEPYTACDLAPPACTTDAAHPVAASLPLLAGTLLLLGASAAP
# bIAP inh = bovine intestinal alkaline phosphatase inhibitors, primary screen, selectivity assay for TNAP inhibitor project, biochemical, bovine IAP, CDP-star luminescence; alkaline phosphatase, intestinal [Bos taurus]; purified bovine IAP, 30 min; inhibition, % at 20 µM; 190,000 tested, under 10 active; AID 1019, 2008;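 active = over 50% inhibition of intestinal alkaline phosphatase at 20 µM in the single-dose screen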
#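 System: purified bovine intestinal alkaline phosphatase (IAP) enzyme; Input: IAP diluted 1/65,000,000 in the well; Measured by: CDP-star luminescence signal; Compound dosing: 20 µM single dose; Incubation: 30 min reaction at room temperature.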
# bIAP act = bovine intestinal alkaline phosphatase activators, primary screen, biochemical, bovine IAP, CDP-star luminescence; 0.17% of 200,000 active; alkaline phosphatase, intestinal [Bos taurus]; AID 1016, 2008; purified bovine IAP, 30 min; active compounds read high; fold of DMSO-control signal, blank-subtracted; activation factor at 20 µM;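 active = activation factor of 2 or more at 20 µM, a signal rise over negative controls twice the positive control's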
# mIAP act = activators of mouse IAP, primary screen, biochemical, luminescence, uHTS. muIAP, CDP-Star luminescence, 30 min; active compounds read high; 1 = vehicle-only enzyme signal, 0 = enzyme-free wells. activation factor at 10 µM. 0.24% of 330,000 active. AID 2805, 2010;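 active = activation factor of at least 2 at 20 µM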
#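 Assay system: mouse IAP enzyme; reagent: chemiluminescent substrate CDP-Star; dosing: test compounds delivered from DMSO solution; schedule: 30 min at room temperature; measured by: luminescence from enzymatic CDP-Star hydrolysis; controls: DMSO-only wells and no-enzyme negative control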
# hIAP act = human IAP activators, primary screen, biochemical, luminescence, uHTS; Intestinal-type alkaline phosphatase (Homo sapiens), P09923; purified human IAP, CDP-Star luminescence, 30 min; active compounds read high; 1 = vehicle-only enzyme, 0 = enzyme-free background; activation factor at 10 µM; 0.16% of 330,000 active; AID 2524, 2010;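 active = activation factor of the enzyme at least 2-fold when tested at 20 µM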
# hIAP act confirm = human IAP activators, confirmation, biochemical, luminescence, single concentration, uHTS hits | shares compounds with hIAP act | purified IAP, CDP-Star luminescence, 30 min; active compounds read low | 10% of 880 active | AID 434926, 2010 | activation (%Activity, negative = activation), % at 8.3 µM;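 active = at least twofold enzyme activation in any of six single-dose repeats, which the averaged readout prints as negative percent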
# mIAP inh confirm = inhibitors of mouse IAP, confirmation, biochemical, luminescence, single concentration | 4.7% of 11,000 active | AID 434971, 2010 | shares compounds with mIAP inh | purified mouse IAP, CDP-Star luminescence, 30 min | inhibition, % at 10 µM;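 active = inhibition of at least 40% at 10 µM in either of the two replicates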
# Hits are given with their value; – = inactive; · = no result given.
SMILES,mIAP inh,hIAP inh,bIAP inh,bIAP act,mIAP act,hIAP act,mIAP inh confirm,others
CC(C)(Oc1ccc(-c2ccco2)cc1)C(=O)O,–,–,–,–,–,–,·,
Cc1ccc2[nH]c(=O)c(C(c3nnnn3C3CCCC3)N3CCCc4ccccc43)cc2c1 (configuration not stated),57,–,–,–,–,–,60,
c1ccc(Nc2ccnc(Nc3ccccc3)n2)cc1,–,–,·,·,–,2.77,·,hIAP act confirm=-43.5
CC1CCCN(C(=O)C2CCN(S(=O)(=O)c3cccc4nsnc34)CC2)C1 (configuration not stated),–,48.9,·,·,–,–,·,hIAP act confirm=–
Cc1c(Cl)cccc1NC(=O)c1cc(-c2ccccc2O)n[nH]1,–,–,–,–,–,2.01,·,hIAP act confirm=–
C/C(=N/NC(=O)c1cnccn1)c1cccs1,–,–,–,–,–,–,·,
COc1ccc(-n2c(C)cc(/C=C3\SC(=S)NC3=O)c2C)cc1,–,–,–,–,–,–,·,
Cc1c(OCC(=O)NCc2cccnc2)ccc2c3c(c(=O)oc12)CCCC3,–,–,·,·,–,–,·,
O=C(NCc1ccccc1)C(=O)Nc1nc(-c2ccccc2)cs1,–,–,·,·,–,–,·,
CCCNC(=O)c1ccc2c(=O)n(Cc3ccco3)c(=S)[nH]c2c1,63.7,–,–,–,–,–,66.4,
Cc1nn(-c2ccccc2)c2c1C(c1ccncc1)C(C#N)=C(N)O2 (configuration not stated),–,37.6,–,–,–,–,·,hIAP act confirm=–
COc1cc(CNCc2ccccn2)ccc1OCC(N)=O,–,–,–,–,–,–,·,
O=C(Nc1cccc(Cl)c1)C1CCCCC1,–,–,·,·,–,–,·,
CCc1ccc(NS(=O)(=O)c2c(C)noc2C)cc1,–,–,·,·,–,–,·,
CCOC(=O)c1ccc(NC(=O)c2nc[nH]c2C(=O)NCCCCCNC(=O)OC(C)(C)C)cc1,–,–,·,·,–,2.29,·,hIAP act confirm=–
CCc1ccc(Nc2nnc(SCC(=O)NC(=O)CN3CCCC3=O)s2)cc1,–,–,·,·,–,–,·,
CN(Cc1ccccc1)C(=O)c1[nH]cnc1C(=O)Nc1nccs1,–,–,·,·,–,2.45,·,hIAP act confirm=-141.0
COc1cccc(Cn2cccc(NC(=O)NCc3ccccc3)c2=O)c1,–,38.5,·,·,–,–,·,hIAP act confirm=–
Cc1cc(=O)n2[nH]c(SCc3c(F)cccc3Cl)nc2n1,–,–,·,·,–,–,·,
COc1cc(NC(=O)NCC2CCN(Cc3ccccc3C)CC2)cc(OC)c1OC,–,–,·,·,3.5,2.4,–,hIAP act confirm=–
Cc1cc(=O)n2[nH]c(-c3ccc(F)cc3)cc2n1,–,–,–,–,–,–,·,
COc1cc(/C=C/C(O)=C/C(=O)/C=C/c2ccc(O)cc2)ccc1O,53,35,·,·,–,–,48,hIAP act confirm=–
Cc1cccc(NC(=O)c2cc(-c3cc(C)ccc3O)n[nH]2)c1,–,–,·,·,–,2.04,·,hIAP act confirm=–
C/C(=N/Nc1ccccc1[N+](=O)[O-])c1ccc([N+](=O)[O-])cc1,–,36.8,·,·,–,–,·,hIAP act confirm=-232.7
